Laboratory results published in ChEMBL document CHEMBL1124857, “A radiotracer for mapping cholinergic neurons of the brain” (1990).

Legend:
[1] = organism: Mus musculus; assay: Percentage dose injected in the whole brain of mouse was determined.; assay type: functional
Summary of the method: (§1)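 Female CD-1 mice (18–27 g; n = 4 or 5 per tracer) were given the tracer by tail-vein injection under ether anesthesia. Doses were 7.2–10.8 μCi of the 125I-labeled tracer or 5.0 μCi of the 3H-labeled tracer. Mice were killed 4 h later. Tissues were excised, weighed, and counted by gamma or liquid-scintillation counting. Values are % injected dose/g, or % dose in whole brain, normalized to a 25 g mouse.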

[2] = tested on: Mus musculus; assay: Evaluated for the radiotracer concentration in cerebellum of mouse brain, 4 hr after intravenous injection; assay type: functional, organism-based; summary of the method: as §1
[3] = tested on: Mus musculus; assay: Evaluated for the radiotracer concentration in cerebral cortex of mouse brain, 4 hr after intravenous injection; assay type: functional, organism-based; summary of the method: as §1
[4] = tested on: Mus musculus; assay: Evaluated for the radiotracer concentration in striatum of mouse brain, 4 hr after intravenous injection; assay type: functional, organism-based; summary of the method: as §1
[5] = tested as the 125I-labelled form

O[C@H]1Cc2cccc([125I])c2C[C@@H]1N1CCC(c2ccccc2)CC1
Dose [1]: 0.06%

O[C@@H]1Cc2cccc(I)c2C[C@H]1N1CCC(c2ccccc2)CC1
Dose [1]: 1.03% | Dose/g [2]: 0.23% | Dose/g [3]: 2.56% | Dose/g [4]: 6.26%

OC1Cc2cccc(I)c2CC1N1CCC(c2ccccc2)CC1 (racemic)
Dose/g [2, 5]: 0.2% | Dose/g [3, 5]: 1.17% | Dose/g [4, 5]: 3.29%

OC1Cc2cccc([125I])c2CC1N1CCC(c2ccccc2)CC1 (racemic)
Dose [1]: 0.56%

[3H]OC1CCCCC1N1CCC(c2ccccc2)CC1 (stereo unspecified)
Dose [1]: 0.24%

OC1CCCCC1N1CCC(c2ccccc2)CC1 (stereo unspecified)
Dose/g ([2]; tested as the 3H-labelled form): 0.1% | Dose/g ([3]; tested as the 3H-labelled form): 0.42% | Dose/g ([4]; tested as the 3H-labelled form): 0.4%

O[C@H]1Cc2cccc(I)c2C[C@@H]1N1CCC(c2ccccc2)CC1
Dose/g [2, 5]: 0.06% | Dose/g [3, 5]: 0.12% | Dose/g [4, 5]: 0.26%
